Eleven compounds from ChEMBL document CHEMBL4177578, “Synthesis, pharmacological activities and molecular docking studies of pyrazolyltriazoles as anti-bacterial and anti-inflammatory agents” (Bioorg Med Chem, 2017) can be followed below.

Common to all, as to assay type: functional
Assay [1] has as its system Salmonella paratyphi. In words: Antimicrobial activity against Salmonella paratyphi incubated for 12 to 16 hrs followed by plating in nutrient agar by tube dilution method. Particulars: Salmonella enterica subsp. enterica serovar Paratyphi A. The method in brief:
(§1)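 After 12-16 h at 37 °C in tube dilution (500 to 1.9 µg/mL; 1 mL inoculum at OD 0.2), the culture from each tube was plated on nutrient agar. MBC is the concentration at which cells are completely killed.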

Assay [2] deals with Salmonella paratyphi. As to the kind of experiment: Antimicrobial activity against Salmonella paratyphi incubated for 12 to 16 hrs by tube dilution method. Particulars: Salmonella enterica subsp. enterica serovar Paratyphi A. The method in brief:
(§2)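 Broth tube dilution, two-fold serial dilutions from 500 to 1.9 µg/mL plus a drug-free control tube. Each tube inoculated with 1 mL culture at OD 0.2 (~McFarland standard), 37 °C for 12-16 h. Turbidity compared with the control tube. MIC is the lowest concentration giving complete growth inhibition.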

Assay [3] deals with Micrococcus luteus. As to the kind of experiment: Antimicrobial activity against Micrococcus luteus incubated for 12 to 16 hrs by tube dilution method. The method in brief: (§3)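 Tube dilution, serial from 500 to 1.9 µg/mL, plus drug-free control tube. Each tube inoculated with 1 mL culture at OD 0.2, incubated 37 °C for 12–16 h. MIC is the lowest concentration with no growth by turbidity. MBC is found by plating each tube on nutrient agar: the lowest concentration at which all cells are killed.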

A short description of assay [4]: Anti-inflammatory activity using bovine serum albumin and egg albumin proteins incubated at 37 degC for 20 mins and then heated to 95 degC for 20 mins by UV-visible Spectrophotometry based protein denaturation method. The method in brief: (§4)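 Albumin (bovine serum or egg) at 1% in 50 mM sodium phosphate buffer pH 6.4. Mixture is 0.1 ml test sample (1 mg/ml) plus 0.2 ml albumin, made to 5 ml with buffer. Held 37 °C for 20 min, then 95 °C for 20 min. Cooled to room temperature, turbidity read at 660 nm. % inhibition = (Abs control − Abs sample)/Abs control × 100. Triplicate, averaged.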

Assay [5] relates to Salmonella typhi. In words: Antimicrobial activity against Salmonella typhi at 1 mg/ml incubated for 20 to 30 mins followed by incubation for 24 hrs at 37 degC by agar plate method. Particulars: Salmonella enterica subsp. enterica serovar Typhi. In outline:
(§5)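 Agar well diffusion on nutrient agar. Plates swabbed with 60 µL inoculum, 8 mm wells loaded with 100 µL sample at 1.0 mg/mL, streptomycin standard and control in separate wells. Plates held 20–30 min at 4 °C for diffusion, then 24 h at 37 °C. Zone diameter read in mm; triplicate.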

The nature of assay [6]: Anti-inflammatory activity at 50 ug/ml using bovine serum albumin and egg albumin proteins incubated at 37 degC for 20 mins and then heated to 95 degC for 20 mins by UV-visible Spectrophotometry based protein denaturation method. The method in brief: as §4
Assay [7] deals with Salmonella typhi. As to the kind of experiment: Antimicrobial activity against Salmonella typhi incubated for 12 to 16 hrs followed by plating in nutrient agar by tube dilution method. Particulars: Salmonella enterica subsp. enterica serovar Typhi. In outline: as §1
Assay [8] has as its system Micrococcus luteus. As to the kind of experiment: Antimicrobial activity against Micrococcus luteus incubated for 12 to 16 hrs followed by plating in nutrient agar by tube dilution method. In outline:
as §3

Assay [9] has as its system Salmonella paratyphi. As to the kind of experiment: Antimicrobial activity against Salmonella paratyphi at 1 mg/ml incubated for 20 to 30 mins followed by incubation for 24 hrs at 37 degC by agar plate method. Particulars: Salmonella enterica subsp. enterica serovar Paratyphi A. The method in brief: as §5
Assay [10] relates to Salmonella typhi. In words: Antimicrobial activity against Salmonella typhi incubated for 12 to 16 hrs by tube dilution method. Conditions: Salmonella enterica subsp. enterica serovar Typhi. In outline: as §2
The nature of assay [11]: Anti-inflammatory activity at 100 ug/ml using bovine serum albumin and egg albumin proteins incubated at 37 degC for 20 mins and then heated to 95 degC for 20 mins by UV-visible Spectrophotometry based protein denaturation method. In outline:
as §4

Assay [12] has as its system Staphylococcus aureus. As to the kind of experiment: Antimicrobial activity against Staphylococcus aureus at 1 mg/ml incubated for 20 to 30 mins followed by incubation for 24 hrs at 37 degC by agar plate method. The method in brief:
(§6)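 Agar well diffusion on nutrient agar. Plates swabbed with 60 µL inoculum; 8 mm wells loaded with 100 µL of compound at 1.0 mg/mL. Held 20–30 min at 4 °C for diffusion, then 24 h at 37 °C. Inhibition zone diameter read in mm. Triplicate.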

The test system of assay [13] is Micrococcus luteus. In words: Antimicrobial activity against Micrococcus luteus at 1 mg/ml incubated for 20 to 30 mins followed by incubation for 24 hrs at 37 degC by agar plate method. In outline: as §6

SMILES strings stand for the structures. Active and inactive are the calls of the source. The calls are words filed in the database; no cut-off is given here.

With `CCOC(=O)c1nnn(Cc2cn(-c3ccc(Cl)cc3)nc2-c2ccccc2)c1C(=O)OCC`, the MBC entry in assay [1], in assay [7] and in assay [8] was “inactive” throughout. The MIC result in assay [2], in assay [3] and in assay [10] was “inactive” in each case. In assay [4], the IC50 result is “Not Active”. Besides, the “diameter of the inhibition zone (DIZ)” value in assay [5], in assay [9], in assay [12] and in [13] was “inactive” each time. The inhibition result in assay [6] and in assay [11] was “inactive” throughout.

Turning to `COc1ccc(-c2nn(-c3ccccc3)cc2Cn2cc(-c3ccccc3)nn2)cc1`, the MBC result in [1], in [7] and in [8] was “inactive” throughout. Moreover, the MIC result in assay [2], in assay [3] and in assay [10] was “inactive” throughout. Besides, the IC50 entry in [4] is listed as “Not Active”. Further, the “diameter of the inhibition zone (DIZ)” value in [5], in assay [9], in [12] and in [13] was “inactive” each time. The inhibition entry in assay [6] and in [11] was “inactive” in each case.

For the compound `COC(=O)c1nnn(Cc2cn(-c3ccccc3)nc2-c2ccc(Cl)cc2)c1C(=O)OC`, the MBC result in [1], in assay [7] and in assay [8] was “inactive” each time. For the same compound, the MIC result in assay [2], in assay [3] and in assay [10] was “inactive” in each case. Moreover, in assay [4], the IC50 entry is “Not Active”. In addition, the “diameter of the inhibition zone (DIZ)” value in [5], in assay [9], in [12] and in assay [13] was “inactive” throughout. The inhibition entry in [6] and in [11] was “inactive” in each case.

`Clc1ccc(-c2nn(-c3ccccc3)cc2Cn2cc(-c3ccccc3)nn2)cc1`: the MBC result in assay [1], in assay [7] and in [8] was “inactive” throughout. In addition, the MIC entry in [2], in assay [3] and in assay [10] was “inactive” in each case. In addition, the IC50 entry in assay [4] is given as “Not Active”. For the same compound, the “diameter of the inhibition zone (DIZ)” value in [5], in assay [9], in assay [12] and in assay [13] was “inactive” throughout. For the same compound, the inhibition result in assay [6] and in [11] was “inactive” each time.

Consider `CCOC(=O)c1nnn(Cc2cn(-c3ccc(C)cc3)nc2-c2ccccc2)c1C(=O)OCC`, for which the MBC result in assay [1], in assay [7] and in assay [8] was “inactive” in each case. Further, the MIC result in assay [2], in assay [3] and in assay [10] was “inactive” throughout. In addition, the IC50 entry in assay [4] is listed as “Not Active”. Also, the “diameter of the inhibition zone (DIZ)” value in assay [5], in assay [9], in [12] and in [13] was “inactive” throughout. Moreover, the inhibition result in [6] and in assay [11] was “inactive” each time.

On to `Cc1ccc(-n2cc(CN=[N+]=[N-])c(-c3ccccc3)n2)cc1C`, for which the MBC result in assay [1], in assay [7] and in [8] was “inactive” throughout. In addition, the MIC result in [2], in assay [3] and in [10] was “inactive” throughout. Further, the IC50 result in [4] was “Not Active”. Besides, the “diameter of the inhibition zone (DIZ)” value in [5], in assay [9], in assay [12] and in assay [13] was “inactive” in each case. Further, the inhibition result in assay [6] and in [11] was “inactive” in each case.

For the compound `COC(=O)c1nnn(Cc2cn(-c3ccc(C)cc3)nc2-c2ccccc2)c1C(=O)OC`, the MBC result in [1], in assay [7] and in assay [8] was “inactive” in each case. For the same compound, the MIC entry in assay [2], in [3] and in assay [10] was “inactive” in each case. Further, the IC50 result in [4] is given as “Not Active”. The “diameter of the inhibition zone (DIZ)” value in assay [5], in assay [9], in [12] and in assay [13] was “inactive” in each case. For the same compound, the inhibition entry in assay [6] and in assay [11] was “inactive” in each case.

Regarding `FC(F)(F)c1ccc(-c2cn(Cc3cn(-c4ccccc4)nc3-c3ccccc3)nn2)c(C(F)(F)F)c1`, the MBC result in assay [1], in [7] and in assay [8] was “inactive” each time. Besides, the MIC entry in assay [2], in assay [3] and in assay [10] was “inactive” each time. In addition, the IC50 entry in assay [4] is on record as “Not Active”. The “diameter of the inhibition zone (DIZ)” value in assay [5], in assay [9], in [12] and in [13] was “inactive” each time. Further, the inhibition result in [6] and in [11] was “inactive” in each case.

For the compound `[N-]=[N+]=NCc1cn(-c2ccccc2)nc1-c1ccccc1`, the MBC result in assay [1], in assay [7] and in assay [8] was “inactive” throughout. Further, the MIC entry in [2], in [3] and in assay [10] was “inactive” in each case. Also, the IC50 result in [4] was “Not Active”. Also, the “diameter of the inhibition zone (DIZ)” value in assay [5], in assay [9], in assay [12] and in assay [13] was “inactive” throughout. Also, the inhibition entry in assay [6] and in assay [11] was “inactive” each time.

For `Clc1ccc(-n2cc(Cn3cc(-c4ccccc4)nn3)c(-c3ccccc3)n2)cc1`, the MBC entry in assay [1], in [7] and in [8] was “inactive” each time. In addition, the MIC entry in assay [2], in assay [3] and in assay [10] was “inactive” in each case. Further, the IC50 entry in assay [4] is on record as “Not Active”. Further, the “diameter of the inhibition zone (DIZ)” value in [5], in assay [9], in assay [12] and in assay [13] was “inactive” each time. The inhibition entry in assay [6] and in assay [11] was “inactive” in each case.

Consider `c1ccc(-c2cn(Cc3cn(-c4ccccc4)nc3-c3ccccc3)nn2)cc1`, for which the MBC result in assay [1], in [7] and in assay [8] was “inactive” throughout. For the same compound, the MIC entry in assay [2], in assay [3] and in assay [10] was “inactive” in each case. Also, the IC50 entry in [4] is given as “Not Active”. Also, the “diameter of the inhibition zone (DIZ)” value in [5], in assay [9], in assay [12] and in assay [13] was “inactive” throughout. In addition, the inhibition entry in [6] and in assay [11] was “inactive” in each case.
